Measured values taken from ChEMBL document CHEMBL2439972, “Synthesis, pharmacological and structural characterization, and thermodynamic aspects of GluA2-positive allosteric modulators with a 3,4-dihydro-2H-1,2,4-benzothiadiazine 1,1-dioxide scaffold” (J Med Chem, 2013).

Key:
[1] = biological target: Glutamate receptor 2 (Rattus norvegicus) (UniProt P19491); assay: Positive allosteric modulation of GluA2 receptor in rat embryonic cortex neuron assessed as concentration required to 2 fold increase of AMPA-induced membrane depolarization by fluorescence assay
Glutamate receptor 2 (Rattus norvegicus), sequence (P19491 whole entry): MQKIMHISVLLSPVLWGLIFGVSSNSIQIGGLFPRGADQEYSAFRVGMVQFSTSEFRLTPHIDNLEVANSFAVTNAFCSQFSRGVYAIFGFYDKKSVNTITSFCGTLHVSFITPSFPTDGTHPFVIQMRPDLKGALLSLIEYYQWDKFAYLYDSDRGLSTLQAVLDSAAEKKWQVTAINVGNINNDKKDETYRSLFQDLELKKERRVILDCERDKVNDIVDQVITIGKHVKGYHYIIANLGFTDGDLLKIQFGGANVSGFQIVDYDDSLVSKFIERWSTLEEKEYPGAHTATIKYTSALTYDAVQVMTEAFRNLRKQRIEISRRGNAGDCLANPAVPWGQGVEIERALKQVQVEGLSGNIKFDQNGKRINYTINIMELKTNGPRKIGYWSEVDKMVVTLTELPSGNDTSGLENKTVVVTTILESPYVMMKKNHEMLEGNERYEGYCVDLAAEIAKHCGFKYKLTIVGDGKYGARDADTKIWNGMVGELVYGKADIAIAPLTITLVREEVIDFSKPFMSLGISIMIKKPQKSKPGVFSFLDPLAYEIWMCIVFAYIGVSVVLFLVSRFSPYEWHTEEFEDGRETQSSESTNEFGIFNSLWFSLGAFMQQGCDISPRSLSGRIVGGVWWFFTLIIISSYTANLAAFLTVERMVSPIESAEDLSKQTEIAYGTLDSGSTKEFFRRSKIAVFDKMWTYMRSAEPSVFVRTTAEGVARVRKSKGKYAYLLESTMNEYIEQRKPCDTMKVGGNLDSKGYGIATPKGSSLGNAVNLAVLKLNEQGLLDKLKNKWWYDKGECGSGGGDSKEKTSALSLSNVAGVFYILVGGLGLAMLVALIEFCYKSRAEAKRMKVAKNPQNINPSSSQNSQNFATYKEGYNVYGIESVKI
Summary of the method: (§1)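 Rat E16 cortical cells cultured 18 days (37 °C, 5% CO2) were loaded with membrane-potential dye for 1 h at room temperature and read on an imaging plate reader. After a 10 s baseline, AMPA (300 μM) was added for 3 min, then compound plus AMPA for 3 min. Signal was averaged over the last 15 s, as area under the curve. Outputs: EC2× (2-fold increase), EC50, Emax relative to AMPA alone (×1). Mean ± SEM (n).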

[2] = biological target: Glutamate receptor 2 (Rattus norvegicus) (UniProt P19491); assay: Positive allosteric modulation of GluA2 receptor in rat embryonic cortex neuron assessed as increase of AMPA-induced membrane depolarization by fluorescence assay relative to AMPA; summary of the method: as §1
[3] = Positive allosteric modulation of GluA2 receptor (unknown origin) expressed in Xenopus laevis oocytes assessed as concentration required to 2 fold increase of AMPA-induced membrane depolarization by voltage clamp assay; conditions: Oocyte
Glutamate receptor 2 [4] = biological target: T1, Glutamate receptor 2 (Rattus norvegicus, UniProt P19491); assay: Positive allosteric modulation of GluA2 receptor in rat embryonic cortex neuron assessed as increase of AMPA-induced membrane depolarization by fluorescence assay; summary of the method: as §1
T1 sequence (P19491 whole entry, the tested form may be a part): as the sequence (P19491 whole entry) above

[5] = Binding affinity to rat LBD of GluA2 receptor L483Y and N754S mutant at 243 uM by isothermal titration calorimetry analysis
Glutamate receptor 2 [6] = biological target: T1, Glutamate receptor 2; assay: Positive allosteric modulation of GluA2 receptor in rat embryonic cortex neuron assessed as increase of AMPA-induced membrane depolarization by FLIPR assay
Summary of the method: (§2)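 FLIPR version of the membrane-potential dye assay on primary rat embryonic cortical neurons, same principle on a different plate reader. Measures depolarization evoked by 300 μM AMPA. Outputs: EC2× (modulator concentration doubling the AMPA response), EC50, Emax normalized to the AMPA response (×1).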

[7] = biological target: Glutamate receptor 2 (Rattus norvegicus) (UniProt P19491); assay: Positive allosteric modulation of GluA2 receptor in rat embryonic cortex neuron assessed as concentration required to 2 fold increase of AMPA-induced membrane depolarization by FLIPR assay; summary of the method: as §2
[8] = biological target: Glutamate receptor 2 (Rattus norvegicus) (UniProt P19491); assay: Positive allosteric modulation of GluA2 receptor in rat embryonic cortex neuron assessed as increase of AMPA-induced membrane depolarization by FLIPR assay relative to AMPA; summary of the method: as §2

| Structure (SMILES) | Activity [1] | fold change (FC) [2] | Activity [3] | EC50 (Glutamate receptor 2 [4]) | Kd [5] | EC50 (Glutamate receptor 2 [6]) | Activity [7] | fold change (FC) [8] |
| --- | --- | --- | --- | --- | --- | --- | --- | --- |
| Cc1ccc2c(c1)S(=O)(=O)NCN2C1CC1 | 5.13 µM | 8.7 |  |  |  |  |  |  |
| O=S1(=O)NCN(C2CC2)c2ccc(Cl)cc21 | 0.75 µM | 10.9 | 0.8 µM | 3.13 µM |  |  |  |  |
| O=S1(=O)NCN(C2CC2)c2ccc(C(F)(F)F)cc21 | > 100 µM |  |  |  |  |  |  |  |
| O=S1(=O)NCN(C2CC2)c2ccccc21 | 0.73 µM | 8.5 |  | 4.17 µM |  |  |  |  |
| N#Cc1ccc2c(c1)S(=O)(=O)NCN2C1CC1 | 0.47 µM | 9.2 |  | 2.5 µM |  |  |  |  |
| O=S1(=O)NCN(C2CC2)c2ccc(F)cc21 | 0.27 µM | 15 |  | 0.9 µM | 0.35 µM |  |  |  |
| O=S1(=O)NCN(C2CC2)c2ccc(Br)cc21 | 1.27 µM | 9.3 |  | 4.83 µM |  |  |  |  |
| O=[N+]([O-])c1ccc2c(c1)S(=O)(=O)NCN2C1CC1 |  |  |  |  |  | 22.5 µM | 14 µM | 7 |
